# Screening results as filed in PubChem BioAssay.
# Shown are actives, neighbours in structure and some others; about 4.6% of the full set was active somewhere.
# CHO parental Ca: counter-screen for OX1R antagonists: effect in parental CHO cells; parental CHO-K1, ATP-induced calcium, Fluo-8 fluorescence; inhibition, % at 5.6 µM; 0.63% of 330,000 active;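 active means inhibition above that plate's mean sample inhibition plus 3 SD, cut at about 26% in these data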;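 further: 0% = ATP-challenged DMSO wells and 100% = DMSO wells without ATP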
#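 Assay system – parental CHO cells · Reagent – ATP stimulus · Detection – intracellular calcium via Fluo-8 no-wash fluorescent dye · Evaluation – percent inhibition of ATP-evoked calcium rise, normalized to controls · Controls – ATP wells versus no-ATP DMSO wells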
# TAAR1 antag: antagonists of human TAAR1. Q96RJ0. CHO RD-HGA16 TAAR1, Fluo-8 calcium fluorescence, antagonist. inhibition, % at 3 µM. 1.5% of 360,000 active. AID 624466;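 active means inhibition above a per-plate cutoff, the mean inhibition of test compounds on that plate plus 3 SD, cut at about 49% in these data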;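 further: 0% = DMSO plus EC80 beta-PEA response and 100% = DMSO alone without agonist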
#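 Assay system: CHO-derived RD-HGA16 cells stably expressing human TAAR1 plus Gα16. Timing: 140 s kinetic read after compound, 140 s after agonist. Technique: kinetic Fluo-8 calcium fluorescence measurement. Measure: % inhibition of agonist calcium response.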
# OX1R antag-1: antagonists of human orexin 1 receptor | O43613 | CHO/OX1R cells, Fluo-8 calcium fluorescence, orexin A | inhibition, % at 5 µM | 0.43% of 330,000 active;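 active means inhibition above its plate's threshold, mean inhibition of all tested compounds on the plate plus 3 SD, cut at about 37% in these data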;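 further: 0% = orexin A challenge wells and 100% = SB-334867-A antagonist wells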
# Target sequence (O43613 whole entry, looked up): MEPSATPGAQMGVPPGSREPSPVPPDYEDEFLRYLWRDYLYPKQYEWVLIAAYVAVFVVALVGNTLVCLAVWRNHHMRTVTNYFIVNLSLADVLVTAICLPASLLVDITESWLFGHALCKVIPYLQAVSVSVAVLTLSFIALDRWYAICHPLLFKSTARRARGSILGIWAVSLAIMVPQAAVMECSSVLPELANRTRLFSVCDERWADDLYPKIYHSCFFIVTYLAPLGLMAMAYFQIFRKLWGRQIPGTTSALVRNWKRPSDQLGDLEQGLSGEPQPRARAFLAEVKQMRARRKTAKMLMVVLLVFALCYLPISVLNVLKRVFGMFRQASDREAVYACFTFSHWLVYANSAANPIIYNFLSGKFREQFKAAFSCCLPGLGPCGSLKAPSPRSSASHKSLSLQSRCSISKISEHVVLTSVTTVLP
# OX1R antag-2: antagonists of human orexin 1 receptor (OX1R); OX1R-expressing cells, FRET antagonist read-out; inhibition, % at 6.6 µM; 1.8% of 330,000 active; AID 485270; in the data active means inhibition mostly above about 38%, no sharp cut-off; inactive means mostly below about 40%;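 further: 0% = agonist challenge alone and 100% = reference antagonist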
# TAAR1 ag: human TAAR1 agonism. 0.99% of 360,000 active. CHO RD-HGA16 TAAR1, Fluo-8 calcium fluorescence; vehicle wells 0%, saturating PEA agonist 100%. activation, % at 3 µM. AID 624467;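 active means activation above the mean activation of all test compounds in the run plus 3 SD, cut at about 38% in these data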
#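 Assay system: CHO-derived RD-HGA16 cells with stable Gα16 and human TAAR1; timing: 17-24 h seeding, 75 min 37 °C dye, 30 min RT; read-out: % activation from peak over basal fluorescence ratio, DMSO-to-PEA scaled; measured by: kinetic Fluo-8 calcium fluorescence; benchmarks: low control DMSO, high control PEA (EC100); doses: 3 µM single concentration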
# GPR7 antag: antagonists of human GPR7 (neuropeptides B/W receptor 1); P48145; 1.1% of 290,000 active; GPR7-expressing cells, fluorescence antagonist assay; inhibition, % at 4.4 µM; in the data active means inhibition above about 16%, passing the limit was not always enough;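 further: cells stimulated with the agonist NPW; 0% = agonist with vehicle and 100% = vehicle without agonist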
# TAAR1 ag conf: human TAAR1 agonism, confirmed. activation, % at 3 µM. 82% of 2,400 active. shares compounds with TAAR1 ag. CHO RD-HGA16 TAAR1, Fluo-8 calcium fluorescence; scaled: DMSO 0%, maximal phenethylamine 100%. AID 651783;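 active means activation above a cutoff set at the run's mean compound activation plus 3 SD, cut at about 39% in these data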
# Ga16 nonsel ag: counter-screen for TAAR1 agonists: nonselective agonists in parental cells. CHO-Ga16 parental, Fluo-8 calcium fluorescence; normalized to maximal ATP response, DMSO zero. AID 651787. activation, % at 3 µM. 50% of 2,400 active. shares compounds with TAAR1 ag;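 active means activation above the run cutoff, the mean activation over all tested wells plus 3 SD, cut at about 12% in these data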;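 further: 0% = DMSO wells and 100% = maximal ATP response on the peak over basal ratio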
# TAAR1 desens: TAAR1 response desensitization, agonist counter-screen; CHO RD-HGA16 hTAAR1, Fluo-8 calcium, beta-PEA response inhibition; inhibition, % at 3 µM; 46% of 2,400 active; shares compounds with TAAR1 ag; AID 651951;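 active means inhibition above the run cutoff, the mean inhibition of all test compounds plus 3 SD, cut at about 49% in these data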;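 further: beta-PEA stimulus applied at its EC80; loss of beta-PEA calcium signal after compound pretreatment read as receptor desensitization; 0% = DMSO with beta-PEA at EC80 and 100% = DMSO alone without agonist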
# Ga16 antag count: counter-screen for TAAR1 agonists: nonselective Ga16 antagonists | AID 651952 | CHO-Ga16 ATP-induced calcium, Fluo-8 fluorescence | shares compounds with TAAR1 ag | inhibition, % at 3 µM | 39% of 2,400 active;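 active means inhibition above the plate's mean compound inhibition plus 3 SD, computed per plate, cut at about 22% in these data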;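 further: 0% = EC80 ATP with DMSO and 100% = DMSO wells without ATP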
# * marks the source's active call; other numbers are inactive results; nt = no result shown.
SMILES,CHO parental Ca,TAAR1 antag,OX1R antag-1,OX1R antag-2,TAAR1 ag,GPR7 antag,TAAR1 ag conf,Ga16 nonsel ag,TAAR1 desens,Ga16 antag count
CC1=NN(/C(=N\c2nnc(C)s2)Nc2ccccc2)[C@H](c2cccc3ccccc23)S1,-15,-6,-28,15,70*,3,47*,2,0,11
CCCN1C(=O)/C(=C\C=C2\N(CC)c3ccccc3C2(C)C)SC1=S,nt,65*,nt,nt,69*,-2,50*,66*,73*,82*
Cc1cc(C)nc(NS(=O)(=O)c2ccc(NC(=O)C3(c4ccc([N+](=O)[O-])cc4)CCCC3)cc2)n1,12,37,17,5,63*,25,102*,39*,64*,36*
O=C(NCc1ccccc1)C(c1ccc(-c2ccccc2)cc1)N1CCN(c2ccccc2F)CC1 (centres undefined),nt,-31,nt,nt,0,nt,nt,nt,nt,nt
Cc1cccc(C=NNc2cc(C)c3cccc(C)c3n2)n1,nt,0,nt,nt,0,nt,nt,nt,nt,nt
COC(=O)[C@]12C[C@H](CC(=O)N3CCC(c4ccccc4)CC3)C(=O)N(CCC3=CCCCC3)C1=C[C@H](C(C)(C)C)O[C@@H]2C,nt,-34,nt,nt,-1,nt,nt,nt,nt,nt
COc1ccc(-c2cn(Cc3ccc([N+](=O)[O-])cc3)nn2)cc1,-6,13,-16,28,11,19,nt,nt,nt,nt
NC(c1ccccc1)c1csc(NC(=O)Nc2cccc(Cl)c2)n1 (centres undefined),nt,29,nt,nt,64*,nt,74*,22*,57*,36*
O=C(c1cccc(Cl)c1)N1CCN(c2ccc3c(c2)C2CC3CCN2C(=O)OCc2ccccc2)CC1 (centres undefined),nt,10,nt,nt,1,nt,nt,nt,nt,nt
CCOC1=C2CN(S(=O)(=O)c3ccc(C)cc3)[C@@H](c3cccs3)C[C@H]2[C@H]2C(=O)N(c3ccccc3)C(=O)[C@H]2C1,nt,-12,nt,nt,6,nt,nt,nt,nt,nt
O=C(CN1CCC(NC(=O)c2ccco2)CC1)Nc1ccccc1C(F)(F)F,-19,4,-12,12,-2,-17,nt,nt,nt,nt
OC(c1cc(C(F)(F)F)nc2c(C(F)(F)F)cccc12)C1CCCCN1 (centres undefined),4,50*,-5,1,67*,nt,68*,44*,60*,54*
O=C(O)/C=C/C(=O)NCCc1ccccc1,-7,80*,-1,9,118*,17,105*,1,98*,6
COC(=O)c1cc2c(c3c4cc(C)ccc4n(S(=O)(=O)c4cccc(C)c4)c13)C(=O)N(Cc1ccc(C(F)(F)F)cc1)C2,nt,-23,nt,nt,0,nt,nt,nt,nt,nt
CN(C)CCCN(C(=O)c1ccc(S(=O)(=O)N(C)C2CCCCC2)cc1)c1nc2ccc(F)cc2s1,-21,20,-15,5,47*,19,49*,22*,49*,32*
O=C(O)/C=C/C(=O)NCCc1cccc(Cl)c1,-8,76*,-5,9,69*,-8,93*,8,96*,6
O=C(CCCC1=NS(=O)(=O)c2ccccc2N1)N1CCN(c2ccc(Cl)cc2)CC1,-10,11,-32,19,6,-1,nt,nt,nt,nt
COc1ccc(CC(N)c2csc(NC(=O)Nc3ccc(OC)cc3)n2)cc1 (centres undefined),nt,26,nt,nt,25,nt,nt,nt,nt,nt
CN1C(C(=O)NCCc2cccs2)CC2Cn3c(nc4cc5ccccc5cc43)C21 (centres undefined),-11,51*,-14,30,78*,nt,92*,15*,83*,11
O=C(NCCc1ccccc1)c1ccc(=O)oc1,0,8,-8,25,61*,-1,67*,14*,12,4
Cc1ccc(-c2csc(/C(C#N)=C(\O)CCl)n2)cc1,nt,12,nt,nt,3,4,nt,nt,nt,nt
CCOCc1nnc(NC(=O)C2c3ccccc3Oc3ccccc32)s1,6,23,2,-1,77*,21,91*,54*,49*,37*
CN(C)c1ccc(C(=O)c2ccccc2C(=O)O)c(O)c1,3,7,-15,12,2,-7,nt,nt,nt,nt
COc1ccc(NC(=O)N2CCc3ccccc3C2)c(OC)c1,1,20,-14,12,44*,-2,48*,0,-10,-4
Cn1nc(C(C)(C)C)cc1C(=O)NCC1CCN(C(=O)C(=O)c2cc3ccccc3o2)CC1,nt,38,nt,nt,7,nt,nt,nt,nt,nt
SMILES,CHO parental Ca,TAAR1 antag,OX1R antag-1,OX1R antag-2,TAAR1 ag,GPR7 antag,TAAR1 ag conf,Ga16 nonsel ag,TAAR1 desens,Ga16 antag count
C[C@@H]1COC(=O)[C@@H](Cc2ccc(F)cc2)CC/C=C\C[C@@H](CC(=O)NCCO)C(=O)N1,-7,10,-2,4,5,nt,nt,nt,nt,nt
O=C(NNc1ccccc1[N+](=O)[O-])Nc1ccccc1,-4,nt,-20,13,nt,-1,nt,nt,nt,nt
O=C(c1nc2ncccn2n1)N1CCc2ccccc2C1,-10,21,0,7,51*,-12,71*,0,28,6
CC1CCN(c2ccc3c(c2)S(=O)(=O)c2cccc(C(=O)NCc4cccc(F)c4)c2C3=O)CC1,-8,91*,23,8,67*,nt,26,36*,60*,62*
CC(Sc1ccc(Cl)cc1)C(=O)Nc1ccc(S(=O)(=O)N2CCOCC2)cc1 (centres undefined),8,50*,6,14,92*,25,90*,48*,73*,39*
O=C(N/C(=C/C=C/c1ccccc1)C(=O)N1CCOCC1)c1ccccc1Cl,-18,9,-18,23,4,-2,nt,nt,nt,nt
Cc1cc(C)n(CCC(=O)N/N=C/c2c(O)ccc3ccccc23)n1,-31,-21,-38,26,14,-10,nt,nt,nt,nt
COc1ccc2cc(CN(CCc3ccccc3)Cc3nnnn3CC3CCCO3)c(=O)[nH]c2c1 (centres undefined),-5,57*,-11,24,92*,-3,78*,5,75*,17
CCOC(=O)Cc1csc(NC(=O)CSc2nnnn2-c2ccc(CC)cc2)n1,22,5,-22,20,1,-8,nt,nt,nt,nt
